Reference: ChEMBL document CHEMBL3120102, “Structure-based design, synthesis and biological evaluation of novel anthra[1,2-d]imidazole-6,11-dione homologues as potential antitumor agents” (2013)

Legend:
Type in all cases: functional
MCF7 = test: Cytotoxicity against human MCF7 cells assessed as growth inhibition after 48 hrs by SRB assay
How it was run: (§1)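 NCI 60-cell-line screen, five-dose stage: each cell line exposed for 48 h to five concentrations spanning five log steps; cellular protein measured by sulforhodamine B colorimetry. A time-zero cell control and plates without drug are used to derive GI50, TGI and LC50 from log-concentration dose-response curves.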

UACC-62 = test: Cytotoxicity against human UACC62 cells assessed as growth inhibition after 48 hrs by SRB assay
How it was run: (§2)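 NCI 60-cell-line screen, two stages. Five-dose testing at […]. Cellular protein measured by sulforhodamine B colorimetry after 48 h drug exposure. A time-zero control and drug-free plates are used to derive GI50, TGI and LC50 from dose-response curves plotted as log10 concentration per cell line.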

HT-29 = test: Cytotoxicity against human HT-29 cells assessed as growth inhibition after 48 hrs by SRB assay
How it was run: (§3)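 NCI 60-cell-line five-dose screen at […]. Drug exposure was 48 h, followed by sulforhodamine B protein staining. GI50, TGI and LC50 were calculated against a time-zero control and untreated plates, with dose–response curves plotted from log10 concentration.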

[1] = (§4) Cytotoxicity against human UO31 cells assessed as growth inhibition after 48 hrs by SRB assay; conditions: UO-31, 48 h; how it was run: as §2
UO-31 = test: as §4; how it was run: as §2
RXF 393 = test: Cytotoxicity against human RXF393 cells assessed as growth inhibition after 48 hrs by SRB assay; how it was run: as §1
SF-539 = test: Cytotoxicity against human SF539 cells assessed as growth inhibition after 48 hrs by SRB assay; how it was run: as §1
CAKI-1 = test: Cytotoxicity against human CAKI-1 cells assessed as cell growth at 10 uM after 48 hrs by SRB assay; conditions: CAKI-1, 48 h, read-out: Activity
[2] = (§5) Cytotoxicity against human OVCAR4 cells assessed as growth inhibition after 48 hrs by SRB assay; conditions: OVCAR-4, 48 h; how it was run: as §1
OVCAR-4 = test: as §5; how it was run: as §1
K562 = test: Cytotoxicity against human K562 cells assessed as growth inhibition after 48 hrs by SRB assay; how it was run: as §3
COLO 205 = test: Cytotoxicity against human COLO205 cells assessed as growth inhibition after 48 hrs by SRB assay; how it was run: as §3
[3] = (§6) Cytotoxicity against human NCI-ADR-RES cells assessed as growth inhibition after 48 hrs by SRB assay; how it was run: as §1
NCI/ADR-RES = test: as §6; how it was run: as §1
SNB-19 = test: Cytotoxicity against human SNB19 cells assessed as growth inhibition after 48 hrs by SRB assay; how it was run: as §2
786-0 = test: Cytotoxicity against human 786-0 cells assessed as growth inhibition after 48 hrs by SRB assay; how it was run: as §3
NCI-H460 = test: Cytotoxicity against human NCI-H460 cells assessed as growth inhibition after 48 hrs by SRB assay; how it was run: as §1
SN12C = test: Cytotoxicity against human SN12C cells assessed as growth inhibition after 48 hrs by SRB assay; how it was run: as §2
SK-MEL-5 = test: Cytotoxicity against human SK-MEL-5 cells assessed as growth inhibition after 48 hrs by SRB assay; how it was run: as §1
NCI-H23 = test: Cytotoxicity against human NCI-H23 cells assessed as growth inhibition after 48 hrs by SRB assay; how it was run: as §1
SK-OV-3 = test: Cytotoxicity against human SKOV3 cells assessed as growth inhibition after 48 hrs by SRB assay; how it was run: as §1
OVCAR-8 = test: Cytotoxicity against human OVCAR8 cells assessed as growth inhibition after 48 hrs by SRB assay; how it was run: as §1
[4] = (§7) Cytotoxicity against human EKVX cells assessed as growth inhibition after 48 hrs by SRB assay; how it was run: as §3
EKVX = test: as §7; how it was run: as §3
CCRF-CEM = test: Cytotoxicity against human CCRF-CEM cells assessed as growth inhibition after 48 hrs by SRB assay; how it was run: as §3
A549 = test: Cytotoxicity against human A549 cells assessed as growth inhibition after 48 hrs by SRB assay; how it was run: as §3
SNB-75 = test: Cytotoxicity against human SNB75 cells assessed as growth inhibition after 48 hrs by SRB assay; how it was run: as §2
DU-145 = test: Cytotoxicity against human DU145 cells assessed as growth inhibition after 48 hrs by SRB assay; how it was run: as §3
T47D = test: Cytotoxicity against human T47D cells assessed as growth inhibition after 48 hrs by SRB assay; how it was run: as §2
MDA-MB-468 = test: Cytotoxicity against human MDA-MB-468 cells assessed as cell growth at 10 uM after 48 hrs by SRB assay; conditions: MDA-MB-468, 48 h, read-out: Activity
How it was run: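 First stage of the NCI 60 human tumour cell line screen: a single dose is tested against every line. Cell growth is read as cellular protein by sulforhodamine B colorimetry after 48 h of drug exposure, with reference to a time-zero control and to untreated plates.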

CCCSc1nc2ccc3c(c2[nH]1)C(=O)c1ccccc1C3=O
growth inhibition (GI) (MCF7): Dose-dependent effect | GI50 (MCF7; MCF7, 48 h): 57 µM | LC50 (concentration killing 50% of cells) (MCF7; MCF7, 48 h): > 100 µM | TGI (MCF7; MCF7, 48 h): > 100 µM | growth inhibition (GI) (UACC-62): Dose-dependent effect | GI50 (UACC-62; UACC-62, 48 h): 5.78 µM | LC50 (UACC-62; UACC-62, 48 h): > 100 µM | TGI (UACC-62; UACC-62, 48 h): > 100 µM | growth inhibition (GI) (HT-29): Dose-dependent effect | GI50 (HT-29; HT-29, 48 h): > 100 µM | TGI (HT-29; HT-29, 48 h): > 100 µM | CC50 (HT-29; HT-29, 48 h, read-out: LC50 (the source's name)): > 100 µM | GI50 [1]: 2530 nM | LC50 [1]: > 100 µM | TGI [1]: 70.2 µM | growth inhibition (GI) (UO-31): Dose-dependent effect | growth inhibition (GI) (RXF 393): Dose-dependent effect | GI50 (RXF 393; RXF 393, 48 h): 2650 nM | TGI (RXF 393; RXF 393, 48 h): 8.1 µM | CC50 (RXF 393; RXF 393, 48 h, read-out: LC50 (the source's name)): > 100 µM | growth inhibition (GI) (SF-539): Dose-dependent effect | GI50 (SF-539; SF-539, 48 h): 3.07 µM | TGI (SF-539; SF-539, 48 h): 32 µM | CC50 (SF-539; SF-539, 48 h, read-out: LC50 (the source's name)): > 100 µM | growth at 10 µM (CAKI-1): 45.5% | GI50 [2]: 5.05 µM | LC50 (concentration killing 50% of cells) [2]: > 100 µM | TGI [2]: > 100 µM | growth inhibition (GI) (OVCAR-4): Dose-dependent effect | growth inhibition (GI) (K562): Dose-dependent effect | GI50 (K562; K562, 48 h): 36.4 µM | TGI (K562; K562, 48 h): > 100 µM | CC50 (K562; K562, 48 h, read-out: LC50 (the source's name)): > 100 µM | growth inhibition (GI) (COLO 205): Dose-dependent effect | GI50 (COLO 205; COLO 205, 48 h): > 100 µM | LC50 (COLO 205; COLO 205, 48 h): > 100 µM | TGI (COLO 205; COLO 205, 48 h): > 100 µM | GI50 [3]: 2370 nM | LC50 (concentration causing 50% net cell kill) [3]: > 100 µM | TGI [3]: > 100 µM | growth inhibition (GI) (NCI/ADR-RES): Dose-dependent effect | growth inhibition (GI) (SNB-19): Dose-dependent effect | GI50 (SNB-19; SNB-19, 48 h): 9.35 µM | LC50 (SNB-19; SNB-19, 48 h): > 100 µM | TGI (SNB-19; SNB-19, 48 h): > 100 µM | growth inhibition (GI) (786-0): Dose-dependent effect | GI50 (786-0; 786-0, 48 h): 2130 nM | LC50 (concentration causing 50% net cell kill) (786-0; 786-0, 48 h): 9.04 µM | TGI (786-0; 786-0, 48 h): 4.39 µM | growth inhibition (GI) (NCI-H460): Dose-dependent effect | GI50 (NCI-H460; NCI-H460, 48 h): 44.7 µM | LC50 (NCI-H460; NCI-H460, 48 h): > 100 µM | TGI (NCI-H460; NCI-H460, 48 h): > 100 µM | GI50 (SN12C): 14 µM | TGI (SN12C): > 100 µM | growth inhibition (GI) (SN12C): Dose-dependent effect | CC50 (SN12C; read-out: LC50 (the source's name)): > 100 µM | growth inhibition (GI) (SK-MEL-5): Dose-dependent effect | GI50 (SK-MEL-5; SK-MEL-5, 48 h): > 100 µM | LC50 (concentration killing 50% of cells relative to time zero) (SK-MEL-5; SK-MEL-5, 48 h): > 100 µM | TGI (SK-MEL-5; SK-MEL-5, 48 h): > 100 µM | growth inhibition (GI) (NCI-H23): Dose-dependent effect | GI50 (NCI-H23; NCI-H23, 48 h): 48 µM | LC50 (NCI-H23; NCI-H23, 48 h): > 100 µM | TGI (NCI-H23; NCI-H23, 48 h): > 100 µM | growth inhibition (GI) (SK-OV-3): Dose-dependent effect | GI50 (SK-OV-3; SK-OV-3, 48 h): 3.22 µM | LC50 (concentration killing 50% of cells present at time zero) (SK-OV-3; SK-OV-3, 48 h): > 100 µM | TGI (SK-OV-3; SK-OV-3, 48 h): 20.5 µM | growth inhibition (GI) (OVCAR-8): Dose-dependent effect | GI50 (OVCAR-8; OVCAR-8, 48 h): 3.48 µM | LC50 (OVCAR-8; OVCAR-8, 48 h): > 100 µM | TGI (OVCAR-8; OVCAR-8, 48 h): > 100 µM | GI50 [4]: 64.9 µM | LC50 [4]: > 100 µM | TGI [4]: > 100 µM | growth inhibition (GI) (EKVX): Dose-dependent effect | GI50 (CCRF-CEM): > 100 µM | LC50 (CCRF-CEM): > 100 µM | TGI (CCRF-CEM): > 100 µM | growth inhibition (GI) (CCRF-CEM): Dose-dependent effect | growth inhibition (GI) (A549): Dose-dependent effect | GI50 (A549; A549, 48 h): 6.37 µM | LC50 (concentration killing 50% of cells) (A549; A549, 48 h): > 100 µM | TGI (A549; A549, 48 h): > 100 µM | growth inhibition (GI) (SNB-75): Dose-dependent effect | GI50 (SNB-75; SNB-75, 48 h): 2640 nM | LC50 (SNB-75; SNB-75, 48 h): 98.1 µM | TGI (SNB-75; SNB-75, 48 h): 6.43 µM | growth inhibition (GI) (DU-145): Dose-dependent effect | GI50 (DU-145; DU-145, 48 h): > 100 µM | TGI (DU-145; DU-145, 48 h): > 100 µM | CC50 (DU-145; DU-145, 48 h, read-out: LC50 (the source's name)): > 100 µM | GI50 (T47D): 2660 nM | LC50 (T47D): > 100 µM | TGI (T47D): > 100 µM | growth inhibition (GI) (T47D): Dose-dependent effect

O=C1c2ccccc2C(=O)c2c1ccc1[nH]c(=S)[nH]c21
growth at 10 µM (MDA-MB-468): 87.7% | growth at 10 µM (CAKI-1): 91.2%
